Source: PubChem BioAssay
Shown are actives, neighbours in structure and some others; about 6.6% of the full set was active somewhere.
HER2 expr 66K: Her2 kinase expression inhibition | P04626 | SKBR-3 HER2 protein level, AlphaScreen, 18-24 h; hits give low values | HER2 level % of control, % at 10 µM | 65,000 compounds, 0.69% hits;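 active = HER2 level under 5% of the carrier-only control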;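 also: 100% = DMSO carrier and 0% = 500 nM PU-H71 HSP90 inhibitor; lower value means stronger loss of Her2 protein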
Target sequence (P04626 whole entry, looked up): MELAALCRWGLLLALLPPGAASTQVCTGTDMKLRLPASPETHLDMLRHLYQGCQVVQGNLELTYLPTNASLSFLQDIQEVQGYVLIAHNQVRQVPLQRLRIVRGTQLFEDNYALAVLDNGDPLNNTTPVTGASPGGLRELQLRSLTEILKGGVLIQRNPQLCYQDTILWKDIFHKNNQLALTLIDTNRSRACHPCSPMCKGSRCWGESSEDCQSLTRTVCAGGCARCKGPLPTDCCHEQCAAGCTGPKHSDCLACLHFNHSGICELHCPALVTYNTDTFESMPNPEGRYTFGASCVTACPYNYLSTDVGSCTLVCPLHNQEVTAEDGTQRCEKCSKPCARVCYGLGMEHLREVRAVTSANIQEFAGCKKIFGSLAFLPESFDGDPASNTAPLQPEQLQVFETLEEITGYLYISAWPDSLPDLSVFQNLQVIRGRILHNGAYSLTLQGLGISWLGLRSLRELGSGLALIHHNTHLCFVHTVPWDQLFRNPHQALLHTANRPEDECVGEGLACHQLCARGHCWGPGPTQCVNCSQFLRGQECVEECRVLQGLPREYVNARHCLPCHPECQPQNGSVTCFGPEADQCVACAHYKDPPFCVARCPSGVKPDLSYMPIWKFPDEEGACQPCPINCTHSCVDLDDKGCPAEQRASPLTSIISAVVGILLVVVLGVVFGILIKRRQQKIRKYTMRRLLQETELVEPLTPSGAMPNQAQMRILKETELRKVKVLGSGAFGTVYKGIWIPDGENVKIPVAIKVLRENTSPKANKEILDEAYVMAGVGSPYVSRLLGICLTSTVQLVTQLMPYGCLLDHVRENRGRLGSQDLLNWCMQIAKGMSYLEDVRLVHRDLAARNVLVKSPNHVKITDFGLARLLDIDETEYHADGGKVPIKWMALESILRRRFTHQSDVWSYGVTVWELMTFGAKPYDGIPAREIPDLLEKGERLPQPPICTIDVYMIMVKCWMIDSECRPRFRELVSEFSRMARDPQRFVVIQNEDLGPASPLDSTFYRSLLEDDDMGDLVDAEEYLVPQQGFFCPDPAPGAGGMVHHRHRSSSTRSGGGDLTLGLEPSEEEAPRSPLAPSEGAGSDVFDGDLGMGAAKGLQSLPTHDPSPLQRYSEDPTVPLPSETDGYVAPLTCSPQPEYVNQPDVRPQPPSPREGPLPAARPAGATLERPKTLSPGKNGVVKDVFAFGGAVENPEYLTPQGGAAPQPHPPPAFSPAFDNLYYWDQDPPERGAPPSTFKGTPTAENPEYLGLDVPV
tolC growth inh: E. coli tolC mutant growth inhibition. E. coli BW25113 tolC mutant growth, OD615. growth inhibition, % at 10 µM (by protocol). 65,000 compounds, 2.2% hits;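 active = growth inhibition at or above a cutoff equal to the mean over every tested compound plus 3 SD, cut at about 60% in these data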;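 also: growth measured after 20 h incubation at 37 °C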
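test system = E. coli BW25113 ΔtolC::kan bacteria | medium = LB with kanamycin 50 µg/mL | signal = OD at 615 nm | schedule = 37 °C, 20 h exposure | evaluation = % inhibition of E. coli growth | compound dosing = one dose of 10 µM final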
E coli WT exp: E. coli BW25113 growth inhibition, expanded screen | growth inhibition, % at 100 µM | OD600 absorbance | 98,000 compounds, 0.15% hits;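 active = growth inhibition above about 50% at one test dose, limit read from the data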;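 also: growth measured after 20 h incubation at 37 °C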
PostGolgi ctrl: inhibits growth of the yeast control strain; inhibition, % at 10 µM; 98,000 compounds, 5% hits; efflux-deficient yeast background strain, growth absorbance A615, 16 h
PostGolgi yeast: growth inhibition of a yeast mutant, post-Golgi transport screen; inhibition, % at 10 µM; post-Golgi transport phenotypic cell assay; 98,000 compounds, 0.9% hits;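 also: yeast cells grown in 1536-well plates; yeast grown about 18 h at 30C before absorbance read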
The depositor's hits bear a star; . = no result shown. Rule as the data show it, unless noted: active = inhibition above about 30%; inactive = the rest.

SMILES	HER2 expr 66K	tolC growth inh	E coli WT exp	PostGolgi ctrl	PostGolgi yeast
Cc1nc(CS(=O)c2ccc(Cl)cc2)cc(NCc2ccc(Cl)cc2Cl)n1 (configuration not stated)	.	.	0	35*	4
CC1CCCC(C)N1C(=O)CN1C(=O)C(C)(C)Oc2ccc(C(=O)NC3CCCCC3)cc21 (configuration not stated)	67	84*	0	-2	2
CC(C)C1O/C(=N/C(=O)Nc2ccc(Cl)c(Cl)c2)NC1=O (configuration not stated)	36	98*	53*	92*	98*
Clc1ccc(OCCSc2nnnn2C2CCCCC2)cc1	.	.	1	23	1
Cn1c(=O)c2c(nc(N3CCN(c4ccccn4)CC3)n2Cc2ccccc2Cl)n(C)c1=O	.	.	-8	33*	-1
Cc1nnc(SCC(=O)NC(C)c2ccccc2)[nH]c1=O (configuration not stated)	80	-23	0	-1	-2
CC(C)C(NS(=O)(=O)c1ccc2c(c1)OCCO2)C(=O)NCCc1ccccn1 (configuration not stated)	88	-8	2	1	0
CCCCN(C)S(=O)(=O)c1cc(Br)cc2c1N(C(=O)C1CC1)CC2	205	32	-6	23	-1
O=C(Nc1ccc(Cl)c(Cl)c1)c1ccncc1	124	20	22	3	-2
Cc1cc(Cl)ccc1Oc1cccc(C(=O)/C(C#N)=C/N(C)C)c1	.	.	0	65*	5
CC(=O)c1cnc2nc(C)nn2c1C	84	-31	9	-5	32*
CC(=O)N1CCN(S(=O)(=O)c2ccc(C)cc2)C1C(C)C (configuration not stated)	103	-16	-8	-9	6
O=C(CSc1nc2cc(S(=O)(=O)N3CCOCC3)ccc2o1)NC1CCCc2ccccc21 (configuration not stated)	98	18	-12	-5	5
O=C(NC1CCCCC1)C(c1ccncc1)N(CC1CCCO1)C(=O)C(F)(F)F (configuration not stated)	89	-9	9	8	10
CC(=O)c1nn(-c2cccc(Br)c2)cc1C(=O)c1ccc(Br)cc1	.	.	-2	7	-2
CS(=O)(=O)c1nc(-c2ccco2)cc(C(F)(F)F)n1	-22*	-10	16	48*	0
Cc1cc(N2CCCCC2)nc(NCc2ccccc2)n1	.	.	42	0	4
CCCCC(c1nnnn1C1CCCC1)N1CCN(C2CCCCC2)CC1 (configuration not stated)	104	-23	-3	6	-2
CCCn1c(SCc2cc(=O)oc3ccc4ccccc4c23)n[nH]c1=O	95	19	5	-3	30*
O=C(Nc1cccnc1)Nc1ccccc1Cl	68	6	13	20	3
Cc1ccc(Sc2oc(/C=N/n3cnnc3)cc2Br)cc1	88	0	-6	44*	1
CCOC(=O)c1c(N)sc(C(O)(C(F)(F)F)C(F)(F)F)c1-c1ccc(F)cc1	.	.	20	16	2
O=c1c2ccccc2nc(SCc2cccc(F)c2)n1Cc1ccco1	101	30	-2	31*	4
O=C(N/N=C/C=C/c1ccccc1)c1cc2c(ccc3ccccc32)o1	.	.	-1	10	1
COc1cccc(-c2nc(N3CCCCC3C)c3ccccc3n2)c1O (configuration not stated)	94	1	-16	75*	18
SMILES	HER2 expr 66K	tolC growth inh	E coli WT exp	PostGolgi ctrl	PostGolgi yeast
COc1ccc(N2CCN(Cc3nc(N)nc(Nc4ccc(C)c(Cl)c4)n3)CC2)cc1	84	32	1	15	0
COc1ccc(S(=O)(=O)Cc2ccc(C(=O)N3CCN(c4ccccc4F)CC3)o2)cc1	94	15	1	32*	-5
C=CCN1CCN(C(c2cc(OC)ccc2OC)c2nnnn2CC2CCCO2)CC1 (configuration not stated)	105	-14	0	3	14
Cc1ccccc1S(=O)(=O)Cc1ccc(C(=O)N2CCN(c3cccc(C)c3C)CC2)o1	49	69*	-16	38*	0
CC(C)NC(=O)c1onc(CSc2cccc(F)c2)c1C(=O)O	.	.	2	-4	15
CN1CCN(C2=C(Cl)C(=O)N(c3ccc(Cl)cc3)C2=O)CC1	84	-5	-3	31*	1
Cc1ccc(COc2ccc(Br)cc2/C=N/O)cc1	.	.	13	44*	19
N#Cc1nc(COc2ccc(Br)cc2)oc1NCCCn1ccnc1	125	97*	38	12	-1
O=C(COC(=O)c1ccncc1)Nc1cc(Cl)c(Cl)cc1Cl	.	.	4	2	-3
CCN1C(=O)CC(C(=O)Nc2ccc(F)cc2)SC1=Nc1ccc2c(c1)OCO2 (configuration not stated)	-27*	5	-5	26	2
Cc1ccc(NC(=O)CN2CC(C)SC2=NC2CCCCC2)cc1 (configuration not stated)	106	10	7	25	5
Fc1ccc(C2=Nn3c(nnc3-c3n[nH]c4c3CCC4)SC2)cc1	144	20	-5	17	16
Cc1cc(Nc2ccc(F)cc2Cl)n2nc(C)nc2n1	87	-8	5	32*	11
